Rows were chosen to be rich in hits. Some 4.3% of all compounds tested hit in one or more screens of this group.
NF-kB expr up: raises NF-kB expression in human neuronal cells; NF-kB reporter expression; stronger effect = higher value; fold change at 12.5 µM; 1.6% of 190,000 active; AID 1239; in the data active means fold change above about 3.3
FLuc inhib CS: inhibits firefly luciferase, flagging false hits in luciferase inhibition screens; P08659; ATPLite firefly luciferase biochemical luminescence, 10 min; inhibition, % at 10 µM; 1.5% of 200,000 active;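 active means inhibition above about 50% when tested at 10 µM, limit read from the data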
Target sequence (P08659 whole entry, looked up): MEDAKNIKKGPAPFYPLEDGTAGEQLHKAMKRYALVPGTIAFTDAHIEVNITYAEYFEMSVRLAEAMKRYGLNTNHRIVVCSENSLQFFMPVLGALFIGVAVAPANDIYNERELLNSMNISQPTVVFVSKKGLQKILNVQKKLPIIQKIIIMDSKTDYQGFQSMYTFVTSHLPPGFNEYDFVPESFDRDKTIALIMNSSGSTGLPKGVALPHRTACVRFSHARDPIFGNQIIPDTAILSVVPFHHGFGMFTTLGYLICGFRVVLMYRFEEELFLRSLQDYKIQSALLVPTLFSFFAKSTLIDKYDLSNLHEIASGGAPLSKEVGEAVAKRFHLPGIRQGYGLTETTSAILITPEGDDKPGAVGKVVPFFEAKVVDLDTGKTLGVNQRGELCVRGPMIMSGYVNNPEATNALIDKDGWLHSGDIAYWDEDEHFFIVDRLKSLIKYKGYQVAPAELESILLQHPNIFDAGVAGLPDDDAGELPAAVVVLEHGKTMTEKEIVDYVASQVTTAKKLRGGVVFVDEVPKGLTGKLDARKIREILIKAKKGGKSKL
APP 5'UTR act: activates APP 5'UTR luciferase reporter | SH-SY5Y APP 5'UTR luciferase reporter, luminescence; zero percent = DMSO vehicle wells | activation, % at 2 µM | 1% of 190,000 active;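 active means activation above a set limit, based on mean plus 3 SD of controls, cut at about 140% in these data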
STAT1 act: increases IFN-gamma driven STAT1 reporter signal | activation (% of control), % at 5.5 µM | NIH 3T3 STAT1-luciferase reporter, luminescence; 100% = IFN-gamma alone, no compound | 2.6% of 200,000 active;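 active means activation above the screen-wide mean activation plus 3 SD, cut at about 130% in these data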;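 further: raw ratio to IFN-gamma control signal so 100% means no change and 0% no light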
FLuc stim CS: affects firefly luciferase, flagging false hits in luciferase stimulation screens | activation factor at 10 µM | P08659 | ATPlite luciferase biochemical, luminescence, 10 min; 0 = ATP-free wells, 1 = DMSO control | 200,000 tested, under 10 active;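 active means luciferase activation factor, scaled between plate controls, of at least 2 with compound at 10 µM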
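Material: Luciferase/luciferin reagent mix | Doses: Test compounds dosed from 2 mM stocks in 100% DMSO | Timing: 10 min incubation after luciferase reagent addition, room temperature | Measured by: Luminescence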
The depositor's hits bear a star; . = no result given.

SMILES	NF-kB expr up	FLuc inhib CS	APP 5'UTR act	STAT1 act	FLuc stim CS
Cc1c(C(=O)OCC(=O)Nc2ccc3c(c2)OCO3)cccc1[N+](=O)[O-]	0.97	1.8	0.7	110.5	1
Nc1nc(COc2ccc3ccccc3c2)cs1	2.4	28.8	48.4	137.6*	0.7
O=C(Nc1nc(-c2nc3ccccc3s2)cs1)C1COc2ccccc2O1 (stereo not drawn)	2.95	7.2	36.0	132.5*	0.9
COc1ccc(CCC(=O)N2CCc3ccccc32)cc1	2.16	23.2	37.4	132.7*	0.8
CCOc1ccc2nc(NC(=O)c3cnccn3)sc2c1	3.29	45.9	38.4	138.2*	0.5
Cc1cc(C(=O)Cn2nc(C(=O)O)c3ccccc3c2=O)c(C)n1CC(F)(F)F	1.6	32.6	-7.7	142.4*	0.7
Cc1nc(Cl)sc1C(=O)Nc1cccc2ccccc12	0.8	-5.2	15.0	96.4	1.1
COc1ccc(/C=C/C(=O)Nc2cccc(C(C)=O)c2)cc1	1.96	69.6*	49.5	130.2*	0.3
CC(=O)Nc1cc(S(=O)(=O)Nc2ccccc2C)c(C)cc1C	0.92	-6.7	6.3	85.7	1.1
CC(Cc1ccccn1)NC(=O)CCc1nnc(C2CCCCC2)o1 (stereo not drawn)	1.18	-6.9	5.4	107.6	1.1
O=C(COc1ccccc1[N+](=O)[O-])Nc1ccc(N2CCN(C(=O)c3cccs3)CC2)cc1	0.61	-6.7	6.7	91.6	1.1
CC(CC(=O)NC1CCCC1)c1ccccc1 (stereo not drawn)	1.03	-8.6	0.2	97.9	1.1
N/C(=N\OC(=O)c1ccc2ccccc2c1)c1ccccn1	4.28*	90.0*	158.2*	33.8	0.1
COc1cccc(/C=C/C(=O)Nc2ccc3c(c2)OCCO3)c1OC	8.64*	92.6*	205.0*	75.9	0.1
O=C(O)c1ccccc1-c1cn2cc(Cl)ccc2n1	1.7	61.5*	22.5	108.8	0.4
CCCCNC(=O)c1ccc(NC(=O)C2CCCO2)cc1 (stereo not drawn)	0.94	-1.1	11.0	106.9	1
NC(CC(=O)O)c1ccc(Br)cc1 (stereo not drawn)	1.23	-4.2	-1.7	93.6	1
COCCOC(=O)CSc1ncccc1-c1nc2cc(C)c(C)cc2[nH]1	2.99	74.8*	43.1	109.5	0.3
Cc1cc(C)c2cc3c(N)c(C(=O)N4CCOCC4)sc3nc2c1	0.93	10.2	85.8	143.5*	0.9
CNC(=S)NNC(=O)c1cccc(N(C)C)c1	1.13	-7.6	9.9	99.0	1.1
S=c1[nH]nc(CCc2ccccc2)n1-c1ccccc1	1.09	7.5	1.2	98.6	0.9
CCCOc1ccc(N2C(=O)CC(N(CCOC34CC5CC(CC(C5)C3)C4)C(C)=O)C2=O)cc1 (stereo not drawn)	0.73	0.4	6.4	92.2	1
CCOc1ccc(-c2ccc(SCC)nn2)cc1	5.05*	85.6*	167.4*	78.2	0.1
CS(=O)(=O)N(CC(=O)N1CCN(c2ccccc2)CC1)c1ccc(Cl)c(C(F)(F)F)c1	0.91	-5.7	-16.6	99.3	1.1
N#C/C(=C(/O)COC(=O)CSc1ccc(Cl)cc1)c1nc2ccccc2[nH]1	3.93*	-2.8	1.4	87.1	1
SMILES	NF-kB expr up	FLuc inhib CS	APP 5'UTR act	STAT1 act	FLuc stim CS
C(=N\Nc1nc(-c2ccccc2)cs1)/c1cccnc1	2.34	9.9	48.3	144.4*	0.9
COC(=O)c1sc2nc(-c3ccco3)ccc2c1N	1.48	83.6*	161.7*	141.4*	0.2
C/C(=N\Nc1nc2ccccc2[nH]1)c1ccc(N2CCOCC2)cc1	2	94.5*	44.1	85.1	0.1
Cc1ccc(C(=O)COC(=O)CCCC(=O)Nc2cc(C(F)(F)F)ccc2Cl)cc1C	1.1	54.2*	-12.1	102.5	0.5
Cc1nc(-c2ccc(NC(=O)C3CCCCC3)cc2)cs1	3.51*	42.8	167.4*	137.9*	0.6
COc1cccc(CN2CCC(N(CCc3ccccc3)Cc3ccccc3)CC2)c1OC	0.66	6.2	-0.2	98.3	0.9
CCC(=O)Nc1cccc(C(=O)OCc2cccc([N+](=O)[O-])c2)c1	1.23	-4.7	-6.0	98.8	1
Cc1cccc(NC(=O)CCSc2ccccn2)c1	1.52	-0.2	16.4	106.0	1
Cc1ccc2c(CN3CCC(C)CC3)cc(=O)oc2c1	4.08*	1.7	77.9	138.2*	1
CN(C)C=C1C(=O)c2ccccc2C1=O	1	-0.6	9.5	97.1	1
COCCN(C(=O)CNC(=O)c1cccs1)C(C(=O)NC(C)(C)C)c1ccccc1 (stereo not drawn)	1.08	-7.1	4.5	101.1	1.1
O=C(OCC(=O)c1ccc(Cl)s1)c1ccccn1	1.13	57.1*	-8.2	101.2	0.4
CCOC(=O)c1ccc(NC(=O)N2CCc3ccccc32)cc1	7.88*	47.7	205.3*	124.7	0.5
O=C(NCCc1ccccc1)c1ccccc1F	3.31*	32.3	109.8	108.3	0.7
Cc1cccc(/C(N)=N/OC(=O)c2cccs2)c1	5.95*	90.3*	236.9*	139.9*	0.1
CC(=O)c1c(C)[nH]c(C(=O)Nc2cccnc2)c1C	1.44	-4.5	8.9	117.6	1
O=C(CN1C(=O)NC2(CCCC2)C1=O)N1CCc2ccccc2C1	1.42	0.0	-4.9	106.1	1
COc1ccc(-c2cnn3c(N)c(S(=O)(=O)C(C)(C)C)cnc23)cc1	6.36*	1.6	4.0	108.2	1
Cc1cc(N2CCN(C)CC2)n2cc(-c3ccc(F)cc3)nc2n1	1.32	-5.9	-0.9	102.6	1.1
CCCCCc1ccc(-c2nnc(N)s2)cc1	1.81	19.6	21.2	116.9	0.8
CCOC(=O)Cc1ncccc1C(=O)Nc1ccc(Oc2ccccc2)cc1	0.93	5.0	25.6	102.6	0.9
Cc1cc(NCc2ccccn2)nc2ccccc12	1.27	2.6	-4.5	89.4	1
OCCC1CN(Cc2cccc3nonc23)CCN1C1CCCCC1 (stereo not drawn)	1.23	-6.2	-3.5	106.3	1.1
CC1=C/C(=N\OS(=O)(=O)c2ccccc2)C(C)=CC1=O	9.78*	-4.7	-94.8	100.5	1
Nc1[nH]c(N=NC(=O)c2ccc(Cl)cc2)c2ccccc12	1.34	48.2	17.3	117.1	0.5
C/C(=N\NC(=O)COc1ccc(C)cc1C(C)C)c1cc2ccccc2o1	1.23	72.1*	24.1	101.8	0.3
Cc1ccnc2nc(C(=O)OCC(=O)NC(=O)NCc3ccco3)nn12	1.3	-5.9	7.6	93.3	1.1
COc1ccc(CN2CCNC(=O)C2CC(=O)NCCCn2cccn2)c(OC)c1 (stereo not drawn)	1.32	-4.5	-21.2	99.7	1
Cc1cc(Cl)ccc1OCC(=O)NCC(=O)N/N=C/c1ccco1	1.17	0.8	-7.8	102.4	1

Compound activity from PubChem BioAssay.
